# Screening results deposited in PubChem by Broad Institute.
# Compounds with a hit are over-represented: about 2.7% of the library has one in this group of screens.
# CaV13 ICDI inh: Disruptors of the CACNA1D IQ motif to Ca2+-dependent inactivation inhibitor domain association, primary screening, Förster resonance energy transfer in intact living …; HEK cells, CFP/YFP FRET ICDI-IQ, plate reader, 10 min; percent FRET-ratio fall versus neutral wells; inhibition, % at 12.3 µM; 0.098% of 340,000 active; AID 743397;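 active = mean replicate inhibition of at least 30% and at least 1% of replicates passing that level; inconclusive = only one of the two criteria is met; inactive = neither criterion is met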;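 also: 0% = median of the neutral control wells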
# AF4-AF9 inh: MLL-AF4/AF9 protein interaction inhibition. inhibition, % at 10 µM. P42568. AlphaScreen, biotin-AF4 peptide binding to FLAG-AF9. 0.47% of 350,000 active. AID 651704;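 active = every replicate reaching a set inhibition limit, whatever the replicate mean, cut at about 25% in these data; inconclusive = mean inhibition reaches that limit but some replicates miss it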;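 also: 0% = plate neutral control median and 100% = total signal loss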
# Target sequence (P42568 whole entry, looked up): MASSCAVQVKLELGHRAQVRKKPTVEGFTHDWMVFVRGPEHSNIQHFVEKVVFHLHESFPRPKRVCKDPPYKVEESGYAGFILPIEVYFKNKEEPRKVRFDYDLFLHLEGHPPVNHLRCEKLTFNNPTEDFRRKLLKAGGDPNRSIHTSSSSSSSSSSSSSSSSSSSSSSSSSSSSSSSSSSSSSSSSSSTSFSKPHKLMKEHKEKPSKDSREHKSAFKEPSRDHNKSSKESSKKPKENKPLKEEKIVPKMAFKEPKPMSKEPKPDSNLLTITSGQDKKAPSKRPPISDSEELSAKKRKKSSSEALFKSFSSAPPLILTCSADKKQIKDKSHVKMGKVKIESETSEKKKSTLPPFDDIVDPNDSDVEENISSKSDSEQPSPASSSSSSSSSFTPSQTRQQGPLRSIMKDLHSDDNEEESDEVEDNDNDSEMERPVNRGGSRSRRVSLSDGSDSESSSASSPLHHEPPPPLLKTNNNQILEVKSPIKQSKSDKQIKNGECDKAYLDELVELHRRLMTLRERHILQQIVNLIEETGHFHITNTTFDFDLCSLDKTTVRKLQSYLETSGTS
# SIRT5 inh: blocks human SIRT5 desuccinylation of peptide; 1.1% of 330,000 active; Purified SirT5, succinyl-peptide AMC, trypsin-coupled fluorescence; inhibition, % at 15 µM; Q9NXA8; in the data active = inhibition above about 15%; inconclusive = no clear call, values can overlap the other calls
# S100A4 MyoIIA: inhibitors of human S100A4 binding to myosin IIA peptide; P26447; S100A4/TAMRA-MyoIIA peptide fluorescence polarization; inhibition, % at 10.7 µM; 0.14% of 360,000 active;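 active = mean inhibition of at least 70% across replicates, with every replicate also reaching that level; inconclusive = mean inhibition reaches 70% but some replicates fall short; inactive = mean inhibition below 70%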
#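 Assay system: human S100A4 monomer with TAMRA-labelled myosin IIA peptide / Buffer or medium: Calcium-containing HEPES buffer, pH 7.2 / Reagent: TAMRA-labelled myosin IIA heavy-chain peptide probe, 5 nM / Compound: one dose per compound / Timing: polarization read 5 min after assay mix addition, stable 5–60 min / Benchmarks: neutral control DMSO, positive control TFP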
# DENV2 CPE: DENV2-induced cell death inhibition. DENV2-infected cells, cytopathic effect rescue, plate reader. 1.7% of 350,000 active. CPE inhibition, % at 9.99 µM; in the data active = CPE inhibition above about 20%, passing the limit was not always enough; inconclusive = no clear call, values can overlap the other calls; tested in BHK-21 cells;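 also: 0% = median of neutral control wells and 100% = median of positive control wells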
# Starred values were filed as active, the others as inactive; ? = inconclusive; . = not tested or not shown; + = active, no number; ! = not confirmed by another sample.
SMILES,CaV13 ICDI inh,AF4-AF9 inh,SIRT5 inh,S100A4 MyoIIA,DENV2 CPE
O=S(=O)(c1ccccc1)N1CCCCN2[C@@H](CO)[C@@H](c3ccc(C#Cc4ccccn4)cc3)[C@@H]2C1,.,13,1,11,?
Oc1ccc(/C=N/N(Cc2ccccc2)c2ccccc2)c(O)c1O,-3,27*,-2,-2,-6
Nc1cc(Cl)ccc1Oc1ccccc1,-5,.,.,.,.
COc1ccc(CNC(=O)COC(=O)CN2C(=O)NC3(CCCC3)C2=O)cc1,-6,1,0,-3,29*
CO[C@@H]1CN(C)C(=O)c2ccc(NC(=O)C3CCOCC3)cc2OC[C@@H](C)N(CC2CCCCC2)C[C@H]1C,.,-1,.,-8,54*
COC(CNC(=O)CCc1c(C)nc2c(c(C)nn2-c2ccc(C)cc2)c1C)OC,-14,-1,-7,-1,3
COc1ccc(S(=O)(=O)N(C)C[C@@H]2OCCCC[C@@H](C)Oc3ccc(NS(=O)(=O)c4ccc(F)cc4)cc3C(=O)N([C@@H](C)CO)C[C@@H]2C)cc1,.,0,20*,-2,.
Oc1cccc(Nc2c3ccccc3nc3ccccc23)c1,-14,0,-9,-10,5
Cc1ccc(S(=O)(=O)Nc2ccc3c(c2)C(=O)N([C@H](C)CO)C[C@H](C)[C@@H](CN(C)S(C)(=O)=O)OCCCC[C@H](C)O3)cc1,.,0,2,-5,57*
O=C(NCCCO)c1ccc2nc(-c3ccco3)c(-c3ccco3)nc2c1,-151,-8,15*,-7,-1
C[C@H]1CCCCO[C@@H](CN(C)C(=O)Nc2cccc3ccccc23)[C@@H](C)CN([C@@H](C)CO)C(=O)c2cc(NC(=O)Cc3ccccc3)ccc2O1,.,-3,4,7,83*
CCCNC(=O)N1[C@H](CO)[C@H](c2ccccc2)[C@H]1CNC(=O)C1CCCC1,.,-2,-5,1,-8
Cc1cc(C(=O)NCC(c2ccco2)N(C)C)ccc1[N+](=O)[O-] (configuration not stated),-2,46*,6,-6,-7
CCCNC(=O)N1C[C@H](C)[C@@H](OC)CN(C)C(=O)c2cc(NC(=O)CCC)ccc2OC[C@@H]1C,.,-3,8,-10,-5
CC(C)NC(=O)N(C)C[C@@H]1Oc2ccc(NC(=O)Cc3ccccc3)cc2C(=O)N([C@@H](C)CO)C[C@H]1C,.,-2,-3,-8,-3
CC(C)NC(=O)Nc1ccc2c(c1)C(=O)N([C@@H](C)CO)C[C@@H](C)[C@H](CN(C)C(=O)Nc1ccc(F)cc1)OCCCC[C@@H](C)O2,.,-3,-4,35,1
O=C(O)[C@@H]1[C@@H](CO)[C@@H]2Cn3c(ccc(C4=CCCCC4)c3=O)[C@@H]2N1C(=O)c1ccccc1F,.,.,-15,3,1
Cc1cc2oc3ccc(NCCCn4ccnc4)cc3c(=O)c2cc1C,-23,.,.,.,.
Cc1cccc(N(C)c2cc(C)nc3nc(C)nn23)c1,-5,0,-1,0,29*
C/C=C/c1cnc2c(c1)C(=O)N([C@H](C)CO)C[C@@H](C)[C@@H](CN(C)C(=O)NC1CCCC1)O2,-6,-1,-8,5,-2
O=C(O)c1ccccc1NS(=O)(=O)c1ccc(NNC(=S)Nc2ccc(OC(F)F)cc2)c([N+](=O)[O-])c1,5,27*,24*,1,-4
COc1ccc(S(=O)(=O)N2CC[C@@H]3[C@H]2c2cc(-c4ccccc4F)ccc2N(C)[C@H]3CO)cc1,.,.,.,.,26*
C[C@@H]1CN([C@@H](C)CO)S(=O)(=O)c2ccc(C#CC3(O)CCCC3)cc2O[C@H]1CN(C)C(=O)Cc1ccncc1,.,3,5,1,-1
Cc1ccc(C2=C(O)C(=O)C(c3ccc(C)cc3)=C(O)C2=O)cc1,-6,0,-1,-1,56*
CCN(CC)C(=O)[C@H]1C[C@H](CC(=O)NC(C)(C)C)C(=O)N2CCc3c([nH]c4cc(CCC(=O)N(C)C)ccc34)[C@]12C,-6,1,31*,-2,-15
SMILES,CaV13 ICDI inh,AF4-AF9 inh,SIRT5 inh,S100A4 MyoIIA,DENV2 CPE
C[C@@H]1CN([C@H](C)CO)C(=O)c2cc(/C=C/c3ccccc3)cnc2O[C@H]1CN(C)Cc1ccc2c(c1)OCO2,.,9,-6,-7,-24
COc1ccc(S(=O)(=O)N(C)C[C@H]2OCCCC[C@@H](C)Oc3ccc(NS(=O)(=O)c4ccc(F)cc4)cc3C(=O)N([C@H](C)CO)C[C@H]2C)cc1,.,2,20*,-67,2
COCCCNc1nccn2ccnc12,-5,-2,.,-5,4
C[C@@H]1CN([C@@H](C)CO)C(=O)c2cc(NC(=O)CCCN(C)C)ccc2O[C@@H]1CN(C)C,.,-5,1,0,4
Cc1cccc(-c2cc(N3CCCN(C)CC3)n3nccc3n2)c1,-7,30*,-5,112*,1
O=C(c1ccccn1)N1CC2(C1)[C@@H](c1ccccc1)[C@@H](CO)N2C(=O)CC1CC1,.,1,0,1,35*
COc1cc(/C=N/N2CCN(Cc3ccc(Cl)cc3)CC2)ccc1OC(C)=O,-21,16,0,-1,1
C[C@@H]1CN([C@@H](C)CO)C(=O)Cc2cc(NC(=O)CCN3CCOCC3)ccc2O[C@H]1CN(C)Cc1ccc(-c2ccccc2)cc1,.,13,9,-5,32*
COc1ccc(NC(=O)N(C)C[C@@H]2OCCCC[C@H](C)Oc3ccc(NS(=O)(=O)c4c(C)noc4C)cc3C(=O)N([C@H](C)CO)C[C@@H]2C)cc1,.,.,.,.,-4
C[C@H]1CN([C@@H](C)CO)C(=O)c2ccccc2-c2ccccc2CO[C@@H]1CN(C)Cc1ccc(C(F)(F)F)cc1,.,4,16*,-18,-2
CCN1/C(=C/C=C/c2oc3ccc(-c4ccccc4)cc3[n+]2CC)Oc2ccc(-c3ccccc3)cc21,-148,-30,2,+,-3
CCN1[C@H](C(=O)NC2Cc3ccccc3C2)[C@@H](CO)[C@@H]2Cn3c(ccc(C4=CCCC4)c3=O)[C@@H]21,.,3,-5,-6,-9
CCC(=O)N1CC2(C1)[C@H](c1ccc(-c3cccc(F)c3)cc1)[C@@H](CO)N2CC1CC1,.,-1,-2,-7,3
O=C(O)c1ccc(Nc2nc(-c3ccccc3)nc3ccccc23)cc1,-20,-4,39*,5,2
